The subject of test [1] is Pseudomonas aeruginosa. Description: Inhibition of Pseudomonas aeruginosa RocR assessed as residual enzyme activity at 100 uM using 30 uM c-di-GMP substrate. The procedure, abridged:
(§1)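 RocR PDE activity measured with 30 µM c-di-GMP substrate, with or without inhibitors. For IC50, initial velocity used and residual activity fitted to log-dose vs response curve; points are mean and SD of three independent experiments. Single-point screens used 100 µM compound.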

A further test relates to Caulobacter vibrioides. Description: Inhibition of Caulobacter crescentus PleD assessed as residual enzyme activity at 100 uM using 100 uM GTP substrate. Put shortly: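 PleD residual DGC activity at 100 µM compound with 100 µM GTP substrate, measured by circular dichroism, or by reverse-phase HPLC of nucleotide content when compound CD spectra interfered.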
The nature of test [2]: Inhibition of Caulobacter crescentus PleD using 100 uM GTP substrate. On the set-up: species or system Caulobacter vibrioides. Put shortly: (§2)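 DGC activity of PleD measured by circular dichroism with 100 µM GTP substrate; where compound CD spectra interfered, nucleotide content analysed by reverse-phase HPLC. Initial velocity used for IC50; residual activity versus inhibitor concentration fitted to log-dose vs response curve, mean and SD of three independent experiments.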

Test [3] relates to Pseudomonas aeruginosa. As to the kind of experiment: Effect on cdrA expression in Pseudomonas aeruginosa PAO1 at 200 uM by real time RT-PCR method. The test is classed as functional, organism-based. The procedure, abridged: (§3)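 P. aeruginosa PAO1 grown at 37°C in M9 minimal medium with 0.4% glucose, plus DMSO or 200 µM compound in DMSO, to A600 2.0. Total RNA extracted, DNase-treated, reverse transcribed; qPCR with 5 ng cDNA per reaction and 300 nM primers, fluorescence read in the 60°C step. Normalized to 16S rRNA; relative fold change by 2∆∆Ct method.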

Test [4] has as its system Pseudomonas aeruginosa. Description: Effect on pctC expression in Pseudomonas aeruginosa PAO1 at 200 uM by real time RT-PCR method. It is filed as functional, organism-based. The procedure, abridged:
as §3
A general note: Quantitative PCR measures a nucleic acid by following its amplification.

Test [5] relates to Pseudomonas aeruginosa. As to the kind of experiment: Inhibition of biofilm formation of Pseudomonas aeruginosa PAO1 at 7.81 to 500 uM incubated for 16 hrs by crystal violet staining method. It is filed as functional, organism-based. Put shortly:
(§4)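 P. aeruginosa PAO1 or E. coli MG1655 grown 14 h at 37°C in M9 with 0.4% glucose (E. coli medium also with 2.5% LB). Cultures diluted in fresh medium, compound in DMSO or DMSO alone added, then incubated 16 h at 30°C. Planktonic A600 read; wells washed with PBS, air-dried, stained with 1% crystal violet, solubilised in ethanol, A595 read.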

The next test has as its system Escherichia coli. Description: Inhibition of biofilm formation of Escherichia coli MG1655 7.81 to 500 uM incubated for 16 hrs by crystal violet staining method. The test is classed as functional, organism-based. Put shortly:
as §4

Test [6] has as its system Pseudomonas aeruginosa. Description: Inhibition of Pseudomonas aeruginosa WspR assessed as residual enzyme activity at 100 uM. The procedure, abridged:
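WspR DGC activity measured by circular dichroism under the same conditions as for PleD, with 100 µM compound; read-out as residual activity.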

In test [7] the test system is Pseudomonas aeruginosa. As to the kind of experiment: Inhibition of Pseudomonas aeruginosa YfiN containing HAMP-GGDEF domain assessed as residual enzyme activity up to 250 uM.
A short description of test [8]: Inhibition of Pseudomonas aeruginosa RocR assessed as residual enzyme activity using 30 uM c-di-GMP substrate. The procedure, abridged: as §1
A short description of test [9]: Inhibition of Caulobacter crescentus PleD. On the set-up: species or system Caulobacter vibrioides. The procedure, abridged:
as §2

The structures appear in SMILES notation. pIC50: −log10 of the molar value. Active and inactive are the calls of the source. The calls are words filed in the database; no cut-off is given here.

Consider `CNc1nc(N)nc2c1ncn2CCCn1cc(Cn2cnc3c(NC)nc(N)nc32)nn1`, for which the Activity was found to be 70% in the test with Pseudomonas aeruginosa [1] and 96% in the test on Caulobacter vibrioides.
With `Nc1nc2c(ncn2CCCn2cc(COC[C@H]3O[C@@H](n4cnc5c(=O)[nH]c(N)nc54)[C@H](O)[C@@H]3O)nn2)c(=O)[nH]1`, the Activity came out at 163% in the test with Pseudomonas aeruginosa [1] and 82% in the test with Caulobacter vibrioides.
In the case of `Nc1nc2c(ncn2[C@@H]2O[C@H](COCc3cn(C[C@H]4O[C@@H](n5cnc6c(=O)[nH]c(N)nc65)[C@H](O)[C@@H]4O)nn3)[C@@H](O)[C@H]2O)c(=O)[nH]1`, the Activity worked out at 88% in the test with Pseudomonas aeruginosa [1] and 63% with Caulobacter vibrioides.
As for `Clc1ncnc2c1ncn2CCCn1cc(Cn2cnc3c(Cl)ncnc32)nn1`, the Activity is 93% with Pseudomonas aeruginosa [1] and 97% in the test on Caulobacter vibrioides.
Consider `Nc1nc2c(ncn2[C@@H]2O[C@H](Cn3cc(COC[C@H]4O[C@@H](n5cnc6c(N)ncnc65)[C@H](O)[C@@H]4O)nn3)[C@@H](O)[C@H]2O)c(=O)[nH]1`, for which the Activity in the test with Pseudomonas aeruginosa [1] amounted to 79%; with Caulobacter vibrioides, 97%.
For the molecule `Nc1nc2c(ncn2Cc2cn(C[C@H]3O[C@@H](n4cnc5c(=O)[nH]c(N)nc54)[C@H](O)[C@@H]3O)nn2)c(=O)[nH]1`, the results for the Activity in the test on Pseudomonas aeruginosa [1] and with Caulobacter vibrioides were 77% and 89%, respectively.
In the case of `Nc1ncnc2c1ncn2CCCn1cc(Cn2cnc3c(N)ncnc32)nn1`, the Activity is 64% with Pseudomonas aeruginosa [1] and 106% in the test on Caulobacter vibrioides.
In the case of `Nc1nc2c(ncn2CCn2cc(Cn3cnc4c(=O)[nH]c(N)nc43)nn2)c(=O)[nH]1`, the figures for the Activity with Pseudomonas aeruginosa [1] and with Caulobacter vibrioides were 77% and 104%, respectively.
Take `Nc1nc(Cl)c2ncn(CCCCn3cc(Cn4cnc5c(Cl)nc(N)nc54)nn3)c2n1`: the Activity with Pseudomonas aeruginosa [1] is 128%; in the test on Caulobacter vibrioides it was 98%.
A word on the pIC50: it is the negative decadic logarithm of the IC50, by convention in mol/L. Turning to `Nc1nc(Cl)c2ncn(CCCn3cc(Cn4cnc5c(Cl)nc(N)nc54)nn3)c2n1`, the pIC50 in test [2] is 4.59. Moreover, the figures for the Activity in the test with Pseudomonas aeruginosa [1] and with Caulobacter vibrioides were 96% and 32%, respectively. Moreover, the outcome with Pseudomonas aeruginosa [3] and in the test on Pseudomonas aeruginosa [4] was inactive. The inhibition entry in the test on Pseudomonas aeruginosa [5] and in the test on Escherichia coli was “inactive” throughout.
For the molecule `Nc1nc2c(ncn2CCCn2cc(Cn3cnc4c(=O)[nH]c(N)nc43)nn2)c(=O)[nH]1`, the negative logarithm of the IC50 (pIC50) is 4.76 in test [2] and 4.18 in test [8]. The Activity is 41% with Pseudomonas aeruginosa [1], 20% in the test on Pseudomonas aeruginosa [6] and 12.5% in the test with Caulobacter vibrioides. Besides, the result with Pseudomonas aeruginosa [3] and in the test with Pseudomonas aeruginosa [4] was inactive. Moreover, the inhibition result with Pseudomonas aeruginosa [5], with Pseudomonas aeruginosa [7] and in the test with Escherichia coli was “inactive” throughout.
As to `Nc1ncnc2c1ncn2[C@@H]1O[C@H](COCc2cn(C[C@H]3O[C@@H](n4cnc5c(N)ncnc54)[C@H](O)[C@@H]3O)nn2)[C@@H](O)[C@H]1O`, the Activity in the test with Pseudomonas aeruginosa [1] is 113%; in the test on Caulobacter vibrioides, 105%.
For `Nc1nc(NCc2ccccc2)c2ncn(CCCn3cc(Cn4cnc5c(NCc6ccccc6)nc(N)nc54)nn3)c2n1`, the Activity came to 75% in the test on Pseudomonas aeruginosa [1] and 109% with Caulobacter vibrioides.
Regarding `Nc1nc(Cl)c2ncn(CCn3cc(Cn4cnc5c(Cl)nc(N)nc54)nn3)c2n1`, the Activity in the test with Pseudomonas aeruginosa [1] is 86%; with Caulobacter vibrioides it was 92%.
With `Nc1nc2c(ncn2[C@@H]2O[C@@H]3COP(=O)(O)O[C@H]4[C@@H](O)[C@H](n5cnc6c(=O)[nH]c(N)nc65)O[C@@H]4COP(=O)(O)O[C@H]3[C@H]2O)c(=O)[nH]1`, the pIC50 in [9] was 5.30.
In the case of `Nc1nc2c(ncn2CCCCn2cc(Cn3cnc4c(=O)[nH]c(N)nc43)nn2)c(=O)[nH]1`, the Activity is 92% with Pseudomonas aeruginosa [1] and 87% in the test on Caulobacter vibrioides.

Values taken from ChEMBL document CHEMBL3621194, “Synthesis of Triazole-Linked Analogues of c-di-GMP and Their Interactions with Diguanylate Cyclase” (J Med Chem, 2015).
